Assay outcomes: PubChem BioAssay, several laboratories
CHT PAM – allosteric activators of human choline transporter CHT. Q9GZV3. CHT-expressing cells, membrane potential dye, choline EC20; stronger effect = higher value; LV-AA mutant CHT in HEK293 cells. B-score at 10 µM. actives 0.49% (n = 310,000). AID 488977;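 active = initial fluorescence not abnormally high and integrated response B-score, plate-corrected, over 3 SD above library mean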
Target sequence (Q9GZV3 whole entry, looked up): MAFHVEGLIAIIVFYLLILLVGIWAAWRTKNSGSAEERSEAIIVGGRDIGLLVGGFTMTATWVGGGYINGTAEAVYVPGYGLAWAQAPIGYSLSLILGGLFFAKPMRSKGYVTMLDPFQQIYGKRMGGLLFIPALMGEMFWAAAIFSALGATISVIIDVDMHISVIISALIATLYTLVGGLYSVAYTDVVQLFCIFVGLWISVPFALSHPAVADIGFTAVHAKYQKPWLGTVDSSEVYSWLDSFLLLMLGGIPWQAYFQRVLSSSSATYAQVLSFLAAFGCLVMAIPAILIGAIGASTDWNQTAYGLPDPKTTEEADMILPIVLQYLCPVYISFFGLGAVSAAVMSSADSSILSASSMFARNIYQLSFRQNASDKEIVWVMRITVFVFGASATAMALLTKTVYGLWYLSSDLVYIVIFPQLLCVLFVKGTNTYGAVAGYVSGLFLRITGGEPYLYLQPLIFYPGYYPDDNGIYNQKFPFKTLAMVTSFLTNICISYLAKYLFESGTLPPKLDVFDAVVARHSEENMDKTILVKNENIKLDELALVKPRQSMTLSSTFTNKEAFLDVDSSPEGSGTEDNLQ
NR2E3 ag-1 – agonists of human nuclear receptor NR2E3. GST-NR2E3/biotin-RetCOR TR-FRET, 1536-well. inhibition of corepressor binding, % at 4.78 µM. actives 0.12% (n = 320,000). AID 2300;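 active = percent inhibition above the cutoff of mean plus 3 SD of all tested compounds, set per screening campaign, cut at about 20% in these data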
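Test system – NR2E3–RetCOR corepressor complex · Quantity – NR2E3 fusion 1.35 nM · Buffer or medium – Tris pH 7.5 · Incubation – Compound–protein incubation for 5 h at 4 °C · Technique – TR-FRET, Eu(K)-anti-GST donor, streptavidin-D2 acceptor, ex 340, em 617/671 nm · Evaluation – percent inhibition of 671/617 nm emission ratio versus biotin and DMSO controls · Plate – 1536-well format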
NR2F2 inh – inhibitors of human COUP-TFII (NR2F2); P24468; inhibition, % at 8.6 µM; actives 0.7% (n = 370,000); HEK293T NGFI-A luciferase reporter, luminescence;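 active = inhibition above a per-plate cutoff, mean inhibition of test wells between control levels plus 3 SD, cut at about 38% in these data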;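 note: cells cotransfected with COUP-TFII expression vector driving the NGFI-A reporter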
GalR3 antagonist – antagonists of human GalR3; HEK293 GalR3-CNG cAMP membrane potential fluorescence; galR3 body fused to GalR1 C-terminus; inhibition, % at 3 µM; actives 0.44% (n = 360,000);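 active = inhibition above the screen-wide average plus 3 SD, cut at about 13% in these data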;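 note: forskolin and galanin both at EC90 stimulate the cells; cAMP rise reported by CNG channel membrane potential dye signal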
NR2E3 ag-2 – human photoreceptor-specific nuclear receptor agonism; Q9Y5X4; CHO-S Gal4-NCOR/VP16-NR2E3 two-hybrid, luciferase; inhibition of corepressor binding, % at 3.98 µM; actives 0.35% (n = 360,000); AID 602229;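 active = inhibition above the mean of all tested compounds plus 3 SD, cut at about 70% in these data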;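 note: higher means lower luciferase signal from less NR2E3 corepressor binding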
CHT block – human CHT choline transport inhibition. actives 0.86% (n = 310,000). B-score at 10 µM. AID 488975. CHT-expressing cells, membrane potential dye, choline response; stronger effect = lower value. Q9GZV3;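 active = B-score over 3 SD under the library average, and starting fluorescence ratio not unusually high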;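 note: choline stimulus applied at its EC90 after an EC20 pre-addition; B-score computed on integrated fluorescence ratio after choline addition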
CHT inh conf – confirmation of human choline transporter CHT inhibitors; shares compounds with CHT block; CHT-expressing cells, choline membrane potential dye; LV-to-AA substituted CHT, HEK293 cells; CHT activity remaining % of control (stronger effect = lower value), % at 10 µM; actives 70% (n = 2,400); AID 493221;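 active = choline transporter activity left, mean of duplicates at 10 µM, below buffer-only control mean minus 3 SD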;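 note: depolarization triggered by choline at its EC90 following an EC20 pre-addition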
HEK293 MPD ctr – counter-screen for CHT inhibitors: effect in parental HEK293 cells | shares compounds with CHT block | membrane potential dye, choline response; active = decrease or increase beyond buffer ±3SD | membrane potential ratio readout (active if shifted either direction beyond buffer ±3SD; no single direction) at 10 µM | actives 4% (n = 2,400);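 note: parental cells lack the transporter so any hit is non-specific; ratio is peak minus trough fluorescence over baseline after EC90 choline challenge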
A number is an active result; i = inactive; nt = no result shown. In the library only some 2.3% were active in any assay of this set; here they are far more common.

SMILES	CHT PAM	NR2E3 ag-1	NR2F2 inh	GalR3 antagonist	NR2E3 ag-2	CHT block	CHT inh conf	HEK293 MPD ctr
Cc1occc1C(=O)NNS(=O)(=O)c1ccc([N+](=O)[O-])cc1	i	i	i	i	i	-5.1	46%	i
COc1ccc(C2CC(c3ccc(Br)cc3)=NN2C(=O)CN2CCCC2)cc1 (stereo not given)	i	i	i	i	i	-7.06	56.2%	i
CCC[C@H]1[C@@H](NC(=O)c2cccc(C(F)(F)F)c2)CC[C@@]23CCCN2C(=O)CCC[C@@H]13	nt	nt	i	nt	nt	nt	nt	nt
CN1CCN(S(=O)(=O)c2cccc(C(=O)Nc3ccc(Br)cc3Br)c2)CC1	i	i	i	i	i	-10	8.7%	i
CS(=O)(=O)N1CCC[C@]2(CC[C@@H](CCC#N)O2)C1	nt	nt	i	nt	nt	nt	nt	nt
Cc1cc(C)n2c(Nc3ccc4c(c3)OCCO4)c(-c3ccccn3)nc2n1	nt	nt	i	i	i	nt	nt	nt
O=C(NCc1ccccc1)c1cccc(S(=O)(=O)NCc2ccccc2)c1	i	i	i	i	i	i	nt	nt
Cc1ccccc1NC(=O)c1cccc(S(=O)(=O)N2CCOCC2)c1	i	i	i	i	i	i	nt	nt
CCCCn1c(NCc2ccc3c(c2)OCO3)nc2ccccc21	i	i	i	i	i	-7.28	51.8%	3.02
COc1cc(NC(=O)CSc2ncnc3sc4c(c23)CCC(C)C4)c(C(=O)O)cc1OC (stereo not given)	i	i	i	i	i	-6.3	69.8%	i
O=C(OCCN1CCN(C2CN(Cc3cn(Cc4ccccc4Cl)nn3)S(=O)(=O)C2)CC1)c1cc2ccccc2o1 (stereo not given)	nt	nt	i	nt	nt	nt	nt	nt
CCOc1ccc(-c2nc(CSCC(=O)NC3CCC3)c(C)o2)cc1	nt	nt	i	nt	nt	nt	nt	nt
CC1CCC(C(C)C)C(OC(=O)Cn2c(-c3ccc(Br)cc3)[n+](C)c3ccccc32)C1 (stereo not given)	i	i	i	i	i	i	nt	nt
CCOC(=O)C1CCN(C(=O)CN(c2ccc(Cl)c(C(F)(F)F)c2)S(C)(=O)=O)CC1	i	i	i	i	i	-6.36	i	i
COc1ccc(/C=N\NC(=O)CNC(=O)C(c2ccccc2)c2ccccc2)cc1[N+](=O)[O-]	i	i	i	i	i	i	nt	nt
CCCc1ccc(S(=O)(=O)NCCc2ccncc2)cc1	i	i	i	i	i	i	nt	nt
Cn1c(SCC(=O)Nc2ccccc2-c2ccccc2)nnc1-c1ccccc1	nt	nt	i	nt	nt	nt	nt	nt
CCOC(=O)[C@@]12CCCC3=C1N(CCC3)C(=O)[C@H]2CC(=O)NCCCOC	nt	nt	i	nt	nt	nt	nt	nt
CN(Cc1ccccc1)C(=O)CN1CCN(C(c2ccccc2)c2ccccc2)CC1	i	i	i	i	i	-8.29	52.2%	i
Cc1ccc(Oc2ccc(NC(=O)Cn3ccsc3=N)cc2)cc1	i	i	i	i	i	-7.9	16.5%	i
COc1cccc(-c2cc(C(=O)NN3CCOCC3)c3ccccc3n2)c1	i	i	i	i	i	-10	i	i
O=C(Nc1nnc(-c2ccccc2)o1)c1cc(Cl)sc1Cl	i	i	i	i	i	i	nt	nt
COC(=O)C1CN(Cc2ccc(F)cc2)CCS(=O)(=O)N1Cc1ccccc1 (stereo not given)	nt	nt	i	nt	nt	nt	nt	nt
O=C(NC1CC1)C1=C[C@H](c2ccc(Br)cc2)C[C@H](OCc2ccc(CO)cc2)O1	i	i	i	i	i	-6.37	52.1%	i
COC(=O)c1ccc(N2CCOCC2)c(NC(=O)c2cccs2)c1	i	i	i	i	i	i	nt	nt
SMILES	CHT PAM	NR2E3 ag-1	NR2F2 inh	GalR3 antagonist	NR2E3 ag-2	CHT block	CHT inh conf	HEK293 MPD ctr
COc1cccc(N2CCN(CC(=O)NCc3cccc(OC)c3OC)CC2)c1	nt	nt	i	nt	nt	nt	nt	nt
Cc1ccc(CNC(=O)OC(C)(C)C)c(/C=C/S(=O)(=O)NC2CCCC2)c1	nt	nt	i	nt	nt	nt	nt	nt
O=S(=O)(c1sccc1Br)n1c(CN2CCOCC2)nc2ccccc21	nt	nt	i	nt	nt	nt	nt	nt
CC1CCC(NC(=O)c2cccc(S(=O)(=O)NCc3ccccc3)c2)CC1 (stereo not given)	i	i	i	i	i	-15	36%	i
CCc1ccc(OCc2n[nH]c(=S)n2Cc2ccccc2)cc1	i	i	i	i	i	-6.5	68%	i
Cc1nc2sc(C(=O)NCc3ccncc3)c(N)c2c(C)c1Cl	nt	nt	i	nt	nt	nt	nt	nt
CC(=O)Nc1ccc(/C=C/COC(C)=O)cc1C	nt	nt	i	nt	nt	nt	nt	nt
Nc1ncn(C2O[C@H](CO)[C@@H](O)[C@H]2O)c(=O)n1 (stereo not given in full)	i	i	nt	nt	nt	i	nt	nt
O=C(NCCn1cccn1)c1ccc(OC2CCN(C(=O)C3CC3)CC2)cc1	i	i	i	i	i	-11	i	i
CCOc1ccccc1N1CCN(C(=O)C(F)(F)F)CC1	i	i	nt	nt	i	-6.24	i	i
COc1ccc(OCc2cc(C(=O)N3CCCC(CO)C3)no2)c2ccccc12 (stereo not given)	i	i	i	i	i	i	nt	nt
CCCN(C(=O)c1cn(CC)c2nc(C)ccc2c1=O)c1c(N)n(Cc2ccccc2)c(=O)[nH]c1=O	i	i	i	i	i	-5.3	33%	i
COc1ccc(F)cc1CSc1nnnn1-c1ccc(O)cc1	i	i	i	i	i	i	nt	nt
O=c1[nH]c(C(F)(F)F)nc2ccccc12	i	i	i	i	i	-5.1	i	i
CCN(CC)C(=O)CC[C@H]1CC[C@]2(CCCN(C(=O)c3ccno3)C2)O1	nt	nt	i	nt	nt	nt	nt	nt
CCc1ccc(C=NN2CCN(Cc3ccc(C)cc3C)CC2)cc1	nt	nt	i	nt	nt	nt	nt	nt
COC(=O)[C@]1(C#N)CC(=O)N(CC(C)C)[C@@H]1c1ccccc1	nt	nt	i	nt	nt	nt	nt	nt
COc1cnc(-c2ccccn2)nc1Oc1ccccc1Cl	i	i	i	i	i	i	nt	nt
Cc1ccccc1N/N=C/c1c(C)nc2ccccn12	i	i	i	i	i	-12.6	i	i
CCc1c(C2(O)CCCCC2)[nH]c2cc(C(F)(F)F)ccc12	i	i	nt	nt	i	-5.7	53%	i
Cc1ccc(C(=O)NCC(=O)N2CCC(Cc3ccccc3)CC2)cc1	i	i	i	i	i	-5.25	59.2%	i
C=CCc1ccc(O)c(-c2ccc(O)c(CC=C)c2)c1	i	i	i	i	i	-7	62%	i
Cc1ccc(Nc2cc(C(=O)NCCCN3CCOCC3)c3ccccc3n2)cc1C	i	i	i	i	i	i	61.8%	i
Cc1ccc(S(=O)(=O)N2CCC(=O)N(CCOCc3ccc(F)cc3)CC2)cc1	i	i	i	i	i	-5.9	54%	i
COc1cccc(N2CCN(C(=O)C3CCCN(c4ncnc5c4nc4n5CCCCC4)C3)CC2)c1 (stereo not given)	i	i	i	i	i	-5.67	37.8%	i
